What is called MIC is the lowest concentration found to suppress growth. Lower therefore signals inhibition by little substance.

The results in this text go back to ChEMBL document CHEMBL1138286, “Synthesis and biological evaluation of N-(aryl)-2-thiophen-2-ylacetamides series as a new class of antitubercular agents” (2007).

Format in all cases: functional
The test system of test [1] is J774. As to the kind of experiment: Cytotoxicity against murine J774 cells assessed as cell viability at 100 ug/mL after 18 hrs by MTT assay. The following applies: Mus musculus, J774, 18 h; read-out: Activity. Summed up:
(§1)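 J774 macrophages plated at 2.5 × 10⁶ cells/mL and held 1 h at 37 °C under 5% CO₂. Non-adherent cells were washed off with RPMI 1640. Adherent cells were exposed in triplicate to compound at 0.1, 1.0, 10.0 or 100 µg/mL, with medium alone as live control and 3% Tween 20 as dead control. After 18 h, MTT was added for 4 h, formazan was dissolved in DMSO, and A540 was read.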
Background: Tetrazolium dyes change colour on reduction, which living cells bring about.

Test [2] relates to J774. As to the kind of experiment: Cytotoxicity against murine J774 cells assessed as cell viability at 0.1 ug/mL after 18 hrs by MTT assay. The following applies: Mus musculus, J774, 18 h; read-out: Activity. The procedure, abridged: as §1
In test [3] the test system is Mycobacterium tuberculosis. In words: Antibacterial activity against Mycobacterium tuberculosis ATTC 27294 after 5 days by MABA assay. The following applies: for MIC: 120 h. The procedure, abridged: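 Microplate Alamar blue assay in Middlebrook 7H9 broth. Compounds serially diluted on the plate to final concentrations of […]. Plates sealed and incubated at 37 °C for 5 days. A 1:1 mix of Alamar blue and 10% Tween 80 was then added and plates incubated 24 h. Blue scored as no growth, pink as growth. MIC is the lowest concentration preventing the blue-to-pink change.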

In test [4] the test system is J774. In words: Cytotoxicity against murine J774 cells assessed as cell viability at 10 ug/mL after 18 hrs by MTT assay. The following applies: Mus musculus, J774, 18 h; read-out: Activity. Summed up:
as §1

The subject of test [5] is J774. As to the kind of experiment: Cytotoxicity against murine J774 cells assessed as cell viability at 1 ug/mL after 18 hrs by MTT assay. The following applies: Mus musculus, J774, 18 h; read-out: Activity. The procedure, abridged: as §1

In brackets after ≈: the same amount, converted by molar mass. Activity calls are given as the source filed them. The calls are words filed in the database; no cut-off is given here.

With `COc1cccc(NC(=O)Cc2cccs2)c1`, the viability at 100 µg/mL with J774 [1] was found to be 100%. The viability at 0.1 µg/mL in the test with J774 [2] was 100%. Besides, in test [3], the lowest concentration to inhibit growth (MIC) was 50 µg/mL (≈ 202 µM). In addition, in the test with J774 [4], the viability at 10 µg/mL was found to be 100%. Moreover, in the test with J774 [5], the viability at 1 µg/mL came out at 100%.

Turning to `O=C(Cc1cccs1)Nc1ccc(F)cc1`, the MIC in test [3] was 100 µg/mL (≈ 425 µM).

For the compound `O=C(Cc1cccs1)Nc1ccccc1C(F)(F)F`, in test [3], the outcome was inactive.

The compound `Cc1ccccc1NC(=O)Cc1cccs1` yielded an MIC in test [3] of 100 µg/mL (≈ 432 µM).

For the compound `Cc1cccc(C)c1NC(=O)Cc1cccs1`, in test [3], the outcome was inactive.

For the compound `O=C(Cc1cccs1)Nc1ccc([N+](=O)[O-])cc1`, in the test with J774 [1], the viability at 100 µg/mL was determined as 85%. Further, the viability at 0.1 µg/mL with J774 [2] was found to be 100%. In test [3], this compound gave an MIC of 50 µg/mL (≈ 191 µM). The viability at 10 µg/mL with J774 [4] is 100%. Also, the viability at 1 µg/mL with J774 [5] amounted to 100%.

`NNC(=O)c1ccncc1` [ISONIAZID]: the MIC in test [3] came to 0.2 µg/mL (≈ 1.46 µM).

`O=C(Cc1cccs1)Nc1ccc(Cl)cc1`: the MIC in test [3] was 100 µg/mL (≈ 397 µM).

In the case of `COc1ccc(OC)c(NC(=O)Cc2cccs2)c1`, in test [3], the result was inactive.

For `O=C(Cc1cccs1)Nc1cccc([N+](=O)[O-])c1`, the outcome in test [3] was inactive.

As to `COc1ccc(NC(=O)Cc2cccs2)cc1`, in test [3], the result was inactive.

With `O=C(Cc1cccs1)Nc1ccc(Cl)cc1F`, the MIC in test [3] stood at 100 µg/mL (≈ 371 µM).

As for `O=C(Cc1cccs1)Nc1cccc(C(F)(F)F)c1`, in test [3], the outcome was inactive.

With `O=C(Cc1cccs1)Nc1ccc2c(c1)OCO2`, the result in test [3] was inactive.

For `O=C(Cc1cccs1)Nc1ccccc1`, the viability at 100 µg/mL with J774 [1] was determined as 100%. Besides, the viability at 0.1 µg/mL with J774 [2] was determined as 100%. Further, the MIC in test [3] worked out at 25 µg/mL (≈ 115 µM). In addition, in the test with J774 [4], the viability at 10 µg/mL was 100%. In addition, the viability at 1 µg/mL with J774 [5] was 100%.

In turn, `CO[C@H]1/C=C/O[C@@]2(C)Oc3c(C)c(O)c4c(O)c(c(/C=N/N5CCN(C)CC5)c(O)c4c3C2=O)NC(=O)/C(C)=C\C=C\[C@H](C)[C@H](O)[C@@H](C)[C@@H](O)[C@@H](C)[C@H](OC(C)=O)[C@@H]1C` [RIFAMPIN] yielded an MIC in test [3] of 1 µg/mL (≈ 1.22 µM).

In the case of `O=C(Cc1cccs1)Nc1ccc(F)cc1Cl`, the result in test [3] was inactive.

`O=C(Cc1cccs1)Nc1c(Cl)cccc1Cl`: the result in test [3] was inactive.

Consider `COc1ccccc1NC(=O)Cc1cccs1`, for which the outcome in test [3] was inactive.

`O=C(Cc1cccs1)Nc1ccc(Br)cc1`: in test [3], the result was inactive.

Regarding `O=C(Cc1cccs1)Nc1cccc(Cl)c1`, in the test on J774 [1], the viability at 100 µg/mL turned out to be 100%. Also, the viability at 0.1 µg/mL in the test on J774 [2] amounted to 100%. In test [3], this compound showed an MIC of 50 µg/mL (≈ 199 µM). Besides, the viability at 10 µg/mL in the test on J774 [4] worked out at 100%. The viability at 1 µg/mL in the test on J774 [5] worked out at 100%.

As to `O=C(Cc1cccs1)Nc1ccccc1[N+](=O)[O-]`, the result in test [3] was inactive.
